21 compounds from ChEMBL document CHEMBL4680172, “Synthesis and biological evaluation of coumarin derivatives as α-glucosidase inhibitors” (Eur J Med Chem, 2020) can be followed below.

The subject of assay [1] is Saccharomyces cerevisiae. Briefly: Inhibition of Saccharomyces cerevisiae alpha-glucosidase at 100 uM using PNPG as substrate preincubated for 10 mins followed by substrate addition measured after 30 mins relative to control. Conditions: time 40.0 min. The method, boiled down:
(§1)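 Enzyme 0.1 U/mL final in 0.1 M potassium phosphate, pH 6.8, with compound added from DMSO; 10 min at 37 ℃, then PNPG at 1 mmol/L final, another 30 min at 37 ℃. Absorbance read at 405 nm against a no-compound control. Line 1 screened at a single 100 µM; IC50 from the %inhibition–concentration plot. Duplicates, means taken.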

Assay [2] in a line: Inhibition of Saccharomyces cerevisiae alpha-glucosidase using PNPG as substrate preincubated for 10 mins followed by substrate addition measured after 30 mins. Summed up: as §1
Assay [3] relates to Saccharomyces cerevisiae. The experiment in a line: Mixed type inhibition of Saccharomyces cerevisiae alpha-glucosidase assessed as equilibrium constant for free enzyme using varying level of PNPG as substrate by Lineweaver-Burk double reciprocal plot analysis. The method, boiled down: (§2)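 Run as the PNPG/phosphate pH 6.8, 37 ℃, 405 nm assay, but with compound concentration varied together with either PNPG or enzyme level. Lineweaver-Burk plots were made. KI (free enzyme) and KIS (enzyme–substrate complex) were taken from apparent Km/Vmax and 1/Vmax plotted against inhibitor concentration.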

Assay [4] concerns Saccharomyces cerevisiae. The experiment in a line: Reversible inhibition of Saccharomyces cerevisiae alpha-glucosidase. The method, boiled down: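 Rate (ΔOD/min) was plotted against α-glucosidase concentration at several fixed inhibitor levels, 0–35 µM. Conditions otherwise as in the PNPG 405 nm assay at pH 6.8 and 37 ℃.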
Assay [5] concerns Saccharomyces cerevisiae. Briefly: Mixed type inhibition of Saccharomyces cerevisiae alpha-glucosidase assessed as equilibrium constant for enzyme substrate complex using varying level of PNPG as substrate by Lineweaver-Burk double reciprocal plot analysis. Summed up: as §2

Activity calls are given as the source filed them. The rule behind the calls is not given here.

The term inhibition denotes the drop in the measured response relative to a control, in per cent. What is called IC50 is the midpoint of a concentration-inhibition curve. `O=C(/C=C/c1ccc(F)cc1)Oc1cc(=O)oc2ccccc12` showed an inhibition in the assay with Saccharomyces cerevisiae [1] of 68.5%. Moreover, it took 41.7 µM to reach half-maximal inhibition in assay [2] (IC50).
The like results for `O=C(/C=C/c1ccc(F)cc1)Oc1ccc2ccc(=O)oc2c1` were, in that order, 26.2% and above 100 µM.
As for `Cc1ccc(/C=C/C(=O)Oc2cc(=O)oc3ccccc23)cc1`, the results for the Ke in the assay with Saccharomyces cerevisiae [3] and in the assay with Saccharomyces cerevisiae [5] were 27 µM and 13.7 µM, respectively. Moreover, in the assay on Saccharomyces cerevisiae [1], the inhibition came out at 89.9%. In addition, half-maximal inhibition in assay [2] (IC50) was put at 13 µM. For the same compound, the inhibition result in the assay with Saccharomyces cerevisiae [4] was “Active”.
Consider `O=C(/C=C/c1ccccc1)Oc1cc(=O)oc2ccccc12`, for which the values for the Ke in the assay with Saccharomyces cerevisiae [3] and in the assay with Saccharomyces cerevisiae [5] were 27.4 µM and 13 µM, respectively. Besides, in the assay with Saccharomyces cerevisiae [1], the inhibition came out at 83.5%. The same compound gave an IC50 in assay [2] of 19.6 µM. In addition, the inhibition result in the assay with Saccharomyces cerevisiae [4] was “Active”.
The compound `O=C(/C=C/c1ccc(C(F)(F)F)cc1)Oc1ccc2ccc(=O)oc2c1` returned an inhibition in the assay with Saccharomyces cerevisiae [1] of 38.2%. This compound registered an IC50 in assay [2] above 100 µM.
Take `O=c1ccc2ccc(O)cc2o1` [UMBELLIFERONE]: in assay [2], the IC50 worked out at 9000 µM.
As for `COc1cc(/C=C/C(=O)Oc2cc(=O)oc3ccccc23)ccc1O`, in the assay with Saccharomyces cerevisiae [1], the inhibition stood at 19.5%. This compound returned an IC50 in assay [2] above 100 µM.
In the case of `O=C(/C=C/c1ccccc1)Oc1ccc2ccc(=O)oc2c1` [7-CINNAMOYLOXYCOUMARIN], the inhibition in the assay on Saccharomyces cerevisiae [1] worked out at 45.6%. In assay [2], this compound displayed an IC50 above 100 µM.
`C[C@H]1[C@H](C)CC[C@]2(C(=O)O)CC[C@]3(C)C(=CC[C@@H]4[C@@]5(C)CC[C@H](O)C(C)(C)[C@@H]5CC[C@]43C)[C@H]12` [URSOLIC ACID] showed an IC50 in assay [2] of 11.4 µM.
`O=C(/C=C/c1ccc(O)cc1)Oc1cc(=O)oc2ccccc12` returned an inhibition with Saccharomyces cerevisiae [1] of 33.2%. The half-maximal inhibitory concentration (IC50) in assay [2] is above 100 µM.
The like results for `COc1ccc(/C=C/C(=O)Oc2ccc3ccc(=O)oc3c2)cc1` were, in that order, 20.2% and above 100 µM.
The like results for `COc1cc(/C=C/C(=O)Oc2ccc3ccc(=O)oc3c2)ccc1O` were, in that order, 20.3% and above 100 µM.
`O=C(/C=C/c1ccc(Cl)cc1)Oc1ccc2ccc(=O)oc2c1` had an inhibition in the assay with Saccharomyces cerevisiae [1] of 29.9%. For the same compound, the IC50 in assay [2] was above 100 µM.
With `O=C(O)/C=C/c1ccccc1` [CINNAMIC ACID], the IC50 in assay [2] worked out at 15000 µM.
In the case of `O=C(/C=C/c1ccc(Br)cc1)Oc1cc(=O)oc2ccccc12`, the inhibition in the assay with Saccharomyces cerevisiae [1] was determined as 61%. The compound further displayed an IC50 in assay [2] of 69.3 µM.
The like results for `O=C(/C=C/c1ccc(Br)cc1)Oc1ccc2ccc(=O)oc2c1` were, in that order, 30.1% and above 100 µM.
`Cc1ccc(/C=C/C(=O)Oc2ccc3ccc(=O)oc3c2)cc1` gave an inhibition in the assay with Saccharomyces cerevisiae [1] of 54.7%. In addition, the IC50 in assay [2] worked out at 94.5 µM.
`O=C(/C=C/c1ccc(C(F)(F)F)cc1)Oc1cc(=O)oc2ccccc12`: in the assay on Saccharomyces cerevisiae [1], the inhibition turned out to be 41.9%. In assay [2], this compound gave a concentration for half-maximal inhibition (IC50) above 100 µM.
`O=C(/C=C/c1ccc(Cl)cc1)Oc1cc(=O)oc2ccccc12` came in with an inhibition with Saccharomyces cerevisiae [1] of 33.1%. This compound also had an IC50 in assay [2] above 100 µM.
The like results for `COc1ccc(/C=C/C(=O)Oc2cc(=O)oc3ccccc23)cc1` were, in that order, 73.2% and 36.9 µM.
In the assay with Saccharomyces cerevisiae [1], `O=C(/C=C/c1ccc(O)cc1)Oc1ccc2ccc(=O)oc2c1` yielded an inhibition of 13.1%. Also, in assay [2], the IC50 was above 100 µM.
